Laboratory results: ChEMBL document CHEMBL2331170, “Synthesis and biological evaluation of novel pyranochalcone derivatives as a new class of microtubule stabilizing agents” (Eur J Med Chem, 2013)
Each block holds one compound with its values, some of them ahead of it. Active and inactive are the calls of the source. No cut-off for these calls is given here.

Key:
HepG2 [1] = assay: Antitumor activity against human HepG2 cells xenografted in Balb/C mouse assessed as tumor growth inhibition rate at 5 mg/kg administered every 4 days for 3 weeks measured on day 20; assay type: functional; conditions: read-out: TGI
In short: (§1)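 HepG2 cells (5 × 10⁶/mouse) in HBSS implanted in the right flank of 5–6-week-old female Balb/C and athymic nude mice, six per group. Dosing began once tumors reached ~100 mm³: three weeks at 2.5, 5 or 10 mg/kg every two days, or Taxol 5 mg/kg every four days; controls got physiological saline. Tumor volume = π/6 × length × width². T/C (%) = treated/control tumor volume × 100. Inhibition = (1 − treated/control tumor weight) × 100.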

Tubulin (Sus scrofa) [2] = target: T1, Tubulin (Sus scrofa) (UniProt P02554+P02550); assay: Stabilization of purified pig brain tubulin polymerization at 20 uM measured every 30 seconds by spectrophotometry
In short: (§2)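 It was pre-incubated 5 min with compound (5, 10, 20 μM), Taxol (5, 20 μM) or DMSO. GTP was added to 1 mM final to start assembly, followed as the rise in absorbance at 340 nm at 37 °C.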

Tubulin (Sus scrofa) [3] = target: T1, Tubulin (Sus scrofa); assay: Stabilization of purified pig brain tubulin polymerization at 5 uM measured every 30 seconds by spectrophotometry; in short: as §2
A2780 = assay: Cytotoxicity against taxol-resistant human A2780 cells by MTT assay; assay type: functional, cell-based
[4] = Cytotoxicity against human MCF7/ADR cells by MTT assay; assay type: functional, cell-based; conditions: NCI/ADR-RES
HCT-8 = assay: Cytotoxicity against taxol-resistant human HCT8 cells by MTT assay; assay type: functional, cell-based
DU-145 = assay: Cytotoxicity against human DU145 cells by MTT assay; assay type: functional, cell-based
PC-3 = assay: Cytotoxicity against human PC3 cells by MTT assay; assay type: functional, cell-based
[5] = Cytotoxicity against human ES2 cells by MTT assay; assay type: functional, cell-based; conditions: ES-2
SK-OV-3 = assay: Cytotoxicity against human SKOV3 cells by MTT assay; assay type: functional, cell-based
SK-HEP1 = assay: Cytotoxicity against human SKHEP1 cells by MTT assay; assay type: functional, cell-based
MCF7 = assay: Cytotoxicity against human MCF7 cells by MTT assay; assay type: functional, cell-based
Bel-7402 = assay: Cytotoxicity against human Bel7402 cells by MTT assay; assay type: functional, cell-based
[6] = Cytotoxicity against human SPC-A1 cells by MTT assay; assay type: functional, cell-based; conditions: SPCA1
[7] = Cytotoxicity against human H460 cells by MTT assay; assay type: functional, cell-based; conditions: NCI-H460
NCI-H358 = assay: Cytotoxicity against human NCI-H358 cells by MTT assay; assay type: functional, cell-based
HT-29 = assay: Cytotoxicity against human HT-29 cells by MTT assay; assay type: functional, cell-based
[8] = Cytotoxicity against mouse C26 cells by MTT assay; assay type: functional, cell-based
HCT-15 = assay: Cytotoxicity against human HCT15 cells by MTT assay; assay type: functional, cell-based
HepG2 [9] = assay: Antitumor activity against human HepG2 cells xenografted in Balb/C mouse assessed as tumor volume T/C ratio at 5 mg/kg administered every 4 days for 3 weeks measured on day 20 relative to control
Mus musculus [10] = assay: Toxicity in human HepG2 cells xenografted Balb/C mouse assessed as behaviour changes at 2.5 to 10 mg/kg administered every 2 days for 3 weeks; assay type: organism-based; set-up: dose 2.5-10 mg/kg; conditions: in vivo
In short: (§3)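 Female Balb/C and nude mice (5–6 weeks) carried right-flank HepG2 xenografts (5 × 10⁶ cells). From ~100 mm³ tumor volume they were dosed at 2.5–10 mg/kg every two days for three weeks, six per group, with saline controls. Toxicity signs and mortality were checked daily. Body weight was measured every two days; feeding and behavior were observed.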

Mus musculus [11] = assay: Toxicity in human HepG2 cells xenografted Balb/C mouse assessed as feeding at 2.5 to 10 mg/kg administered every 2 days for 3 weeks; assay type: organism-based; set-up: dose 2.5-10 mg/kg; conditions: in vivo; in short: as §3
Mus musculus [12] = assay: Toxicity in human HepG2 cells xenografted Balb/C mouse assessed as weight loss at 2.5 to 10 mg/kg administered every 2 days for 3 weeks; assay type: organism-based; set-up: dose 2.5-10 mg/kg; conditions: in vivo; in short: as §3
HepG2 [13] = assay: Antitumor activity against human HepG2 cells xenografted in Balb/C mouse assessed as tumor growth inhibition rate compound administered every 2 days for 3 weeks measured on day 20; assay type: functional, cell-based; in short: as §1
HepG2 [14] = assay: Antitumor activity against human HepG2 cells xenografted in Balb/C mouse assessed as tumor growth inhibition rate at 10 mg/kg administered every 2 days for 3 weeks measured on day 20; assay type: functional; conditions: read-out: TGI; in short: as §1
HepG2 [15] = assay: Antitumor activity against human HepG2 cells xenografted in Balb/C mouse assessed as tumor growth inhibition rate at 5 mg/kg administered every 2 days for 3 weeks measured on day 20; assay type: functional; conditions: read-out: TGI; in short: as §1
HepG2 [16] = assay: Antitumor activity against human HepG2 cells xenografted in Balb/C mouse assessed as tumor growth inhibition rate at 2.5 mg/kg administered every 2 days for 3 weeks measured on day 20; assay type: functional; conditions: read-out: TGI; in short: as §1
Tubulin (Homo sapiens) [17] = target: T2, Tubulin (Homo sapiens) (UniProt P68371+Q9H4B7+P0DPH7+P68366+Q13509+Q71U36+P04350+Q3ZCM7+P07437+P68363+Q9BQE3+Q6PEY2+Q13885+Q9BVA1+Q9BUF5); assay: Decrease in unassembled tubulin level in human HepG2 cells at 0.1 to 0.5 uM after 24 hrs by Western blot analysis; assay type: cell-based
In short: (§4)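 HepG2 cells were treated at 0.1 or 0.5 μM for 24 h and washed three times in PBS. They were lysed on ice for 30 min in 20 mM Tris-HCl pH 6.8, 1 mM MgCl₂, 2 mM EGTA, 1 mM PMSF, 1 mM orthovanadate, 0.5% NP-40 and protease inhibitor. Tubulin was immunoblotted with α-tubulin antibody and HRP secondary, with chemiluminescent detection.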

Tubulin (Homo sapiens) [18] = target: T2, Tubulin (Homo sapiens); assay: Increase in polymerized tubulin level in human HepG2 cells at 0.1 to 0.5 uM after 24 hrs by Western blot analysis; assay type: cell-based; in short: as §4
Tubulin (Sus scrofa) [19] = target: T1, Tubulin (Sus scrofa); assay: Stabilization of purified pig brain tubulin polymerization at 10 uM measured every 30 seconds by spectrophotometry; in short: as §2
Tubulin (Sus scrofa) [20] = target: T1, Tubulin (Sus scrofa); assay: Stabilization of purified pig brain tubulin polymerization measured every 30 seconds by spectrophotometry; in short: as §2
Tubulin (Sus scrofa) [21] = target: T1, Tubulin (Sus scrofa); assay: Induction of purified pig brain tubulin depolymerization at 5 to 20 uM measured every 30 seconds by spectrophotometry; in short: as §2
HepG2 [22] = assay: Cell cycle arrest in human HepG2 cells assessed as accumulation at G2/M phase at 1 uM after 24 hrs by flow cytometry (reference value: 17.07 %); assay type: functional
HepG2 [23] = assay: Cell cycle arrest in human HepG2 cells assessed as accumulation at G2/M phase at 0.2 uM after 24 hrs by flow cytometry (reference value: 17.07 %); assay type: functional
HepG2 [24] = assay: Cell cycle arrest in human HepG2 cells assessed as accumulation at G2/M phase at after 24 hrs by flow cytometry; assay type: functional, cell-based
HepG2 [25] = assay: Effect on microtubule network in human HepG2 cells assessed as abnormal mitotic spindles at 1 uM after 24 hrs by propidium iodide-FITC-based staining method; assay type: cell-based
In short: (§5)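 HepG2 cells were treated with 1.0 μM for 24 h. They were washed in PBS, fixed in cold 4% PFA for 10 min and blocked for 1 h in 5% goat serum/0.3% Triton/PBS. Staining used monoclonal anti-α-tubulin overnight at 4 °C, then Alexa Fluor 488 anti-mouse IgG for 30 min at room temperature, with propidium iodide for DNA. Cells were imaged by fluorescence or confocal microscopy.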

HepG2 [26] = assay: Effect on microtubule network in human HepG2 cells assessed as multiple tubulin bundles without chromosomes aligned at the metaphase plate with more dispersion of the chromosomes at 1 uM after 24 hrs by propidium iodide-FITC-based staining method; assay type: cell-based; in short: as §5
[27] = Ratio of taxol IC50 to compound IC50 for mouse C26 cells by MTT assay; assay type: functional
[28] = Cytotoxicity against human A2780S cells by MTT assay; assay type: functional, cell-based; conditions: A2780
[29] = Cytotoxicity against human LO2 cells by MTT assay; assay type: cell-based; conditions: L02
In short: (§6)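 Log-phase cells were diluted to 40,000–50,000 cells/mL in medium with 10% FBS, 2 mM glutamine and antibiotics (37 °C, 5% CO₂). They were seeded in 96-well plates and treated with a range of doses. MTT was added for 4 h, the formazan was dissolved in DMSO, and absorbance was read at 590 nm.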

A-375 = assay: Cytotoxicity against human A375 cells by MTT assay; assay type: functional, cell-based; in short: as §6
K562 = assay: Cytotoxicity against human K562 cells by MTT assay; assay type: functional, cell-based; in short: as §6
HepG2 [30] = assay: Cytotoxicity against human HepG2 cells by MTT assay; assay type: functional, cell-based; in short: as §6
HepG2 [31] = assay: Induction of microtubule polymerization in human HepG2 cells at 1 uM after 24 hrs by propidium iodide-FITC-based staining method
HepG2 [32] = assay: Antitumor activity against human HepG2 cells xenografted in Balb/C mouse assessed as tumor volume T/C ratio at 5 mg/kg administered every 2 days for 3 weeks measured on day 20 relative to control
HepG2 [33] = assay: Antitumor activity against human HepG2 cells xenografted in Balb/C mouse assessed as tumor volume T/C ratio at 10 mg/kg administered every 2 days for 3 weeks measured on day 20 relative to control
HepG2 [34] = assay: Antitumor activity against human HepG2 cells xenografted in Balb/C mouse assessed as tumor volume T/C ratio at 2.5 mg/kg administered every 2 days for 3 weeks measured on day 20 relative to control

T1 sequence (P02550 whole entry, looked up): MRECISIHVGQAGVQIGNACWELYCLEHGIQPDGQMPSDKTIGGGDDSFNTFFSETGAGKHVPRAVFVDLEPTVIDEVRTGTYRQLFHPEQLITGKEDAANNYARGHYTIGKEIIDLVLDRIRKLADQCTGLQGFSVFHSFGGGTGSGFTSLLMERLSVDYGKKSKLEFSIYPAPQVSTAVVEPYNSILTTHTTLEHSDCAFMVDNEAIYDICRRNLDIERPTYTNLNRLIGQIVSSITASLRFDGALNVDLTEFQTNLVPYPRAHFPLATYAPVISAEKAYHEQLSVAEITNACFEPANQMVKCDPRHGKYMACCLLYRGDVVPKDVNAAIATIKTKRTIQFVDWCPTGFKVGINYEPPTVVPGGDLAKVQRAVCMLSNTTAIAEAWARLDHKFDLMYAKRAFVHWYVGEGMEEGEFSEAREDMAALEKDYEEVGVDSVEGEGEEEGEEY
T1 sequence (P02554 whole entry, looked up): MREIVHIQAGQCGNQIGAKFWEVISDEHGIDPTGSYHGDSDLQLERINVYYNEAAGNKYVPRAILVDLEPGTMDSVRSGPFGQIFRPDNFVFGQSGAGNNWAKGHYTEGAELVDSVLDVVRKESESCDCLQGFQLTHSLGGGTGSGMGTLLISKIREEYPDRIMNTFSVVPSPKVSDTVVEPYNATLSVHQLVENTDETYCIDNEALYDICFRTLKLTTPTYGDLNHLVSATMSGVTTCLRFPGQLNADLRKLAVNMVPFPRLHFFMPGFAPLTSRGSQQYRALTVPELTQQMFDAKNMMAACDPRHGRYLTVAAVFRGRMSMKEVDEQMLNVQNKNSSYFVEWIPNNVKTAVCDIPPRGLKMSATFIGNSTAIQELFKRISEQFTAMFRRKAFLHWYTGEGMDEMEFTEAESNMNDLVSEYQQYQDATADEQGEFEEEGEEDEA

Activity (Tubulin (Sus scrofa) [2]): 23.8%
Activity (Tubulin (Sus scrofa) [3]): 6.3%
Structure (SMILES): CC(=O)O[C@H]1C(=O)[C@@]2(C)[C@H]([C@H](OC(=O)c3ccccc3)[C@]3(O)C[C@H](OC(=O)[C@H](O)[C@@H](NC(=O)c4ccccc4)c4ccccc4)C(C)=C1C3(C)C)[C@]1(OC(C)=O)CO[C@@H]1C[C@@H]2O [PACLITAXEL]
inhibition in vivo at 5 mg/kg (HepG2 [1]): 59.1%
IC50 (A2780): 8250 nM
IC50 [4]: 6900 nM
IC50 (HCT-8): 13300 nM
IC50 (DU-145): 30 nM
IC50 (PC-3): 140 nM
IC50 [5]: 100 nM
IC50 (SK-OV-3): 100 nM
IC50 (SK-HEP1): 240 nM
IC50 (MCF7): 660 nM
IC50 (Bel-7402): > 2000 nM
IC50 [6]: 5300 nM
IC50 [7]: 24000 nM
IC50 (NCI-H358): 10 nM
IC50 (HT-29): 450 nM
IC50 [8]: 1050 nM
IC50 (HCT-15): 120 nM
T/C at 5 mg/kg (HepG2 [9]): 32.4%

Activity (Tubulin (Homo sapiens) [17]): Active
Activity (Tubulin (Homo sapiens) [18]): Active
Activity (Tubulin (Sus scrofa) [2]): 32%
Activity (Tubulin (Sus scrofa) [19]): 16.3%
Activity (Tubulin (Sus scrofa) [3]): 10%
Activity (Tubulin (Sus scrofa) [20]): Dose-dependent effect
Activity (Tubulin (Sus scrofa) [21]): inactive
Structure (SMILES): CCC(=O)Oc1cc(/C=C/C(=O)c2ccc(OC)c3c2OC(C)(C)C=C3)ccc1OC
Activity (Mus musculus [10]): Non-toxic
Activity (Mus musculus [11]): Non-toxic
Activity (Mus musculus [12]): Non-toxic
TGI (HepG2 [13]): Dose-dependent effect
inhibition in vivo at 10 mg/kg (HepG2 [14]): 69.7%
inhibition in vivo at 5 mg/kg (HepG2 [15]): 57.6%
inhibition in vivo at 2.5 mg/kg (HepG2 [16]): 54.3%
Activity (HepG2 [22]): 76.02%
Activity (HepG2 [23]): 67.76%
Activity (HepG2 [24]): Dose-dependent effect
Activity (HepG2 [25]): Active
Activity (HepG2 [26]): Active
Ratio IC50 [27]: 3
IC50 (A2780): 1330 nM
IC50 [4]: 160 nM
IC50 (HCT-8): 1690 nM
IC50 (DU-145): 190 nM
IC50 [28]: 220 nM
IC50 (PC-3): 90 nM
IC50 [5]: 100 nM
IC50 (SK-OV-3): 350 nM
IC50 (SK-HEP1): 320 nM
IC50 (MCF7): 190 nM
IC50 (Bel-7402): 400 nM
IC50 [6]: 22300 nM
IC50 [7]: 4050 nM
IC50 (NCI-H358): 150 nM
IC50 (HT-29): 200 nM
IC50 [8]: 310 nM
IC50 (HCT-15): 100 nM
IC50 [29]: > 10000 nM
IC50 (A-375): 240 nM
IC50 (K562): 160 nM
IC50 (HepG2 [30]): 90 nM
Activity (HepG2 [31]): Active
T/C at 5 mg/kg (HepG2 [32]): 32.4%
T/C at 10 mg/kg (HepG2 [33]): 33.9%
T/C at 2.5 mg/kg (HepG2 [34]): 34.9%
